Experimental data as given in ChEMBL document CHEMBL1157000, “Aminofurazans as potent inhibitors of AKT kinase” (Bioorg Med Chem Lett, 2009).

Tests used:
HFF = assay: Antiproliferative activity against human HFF cells; format: functional, cell-based
Procedure, shortened: (§1)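 Cell proliferation inhibition in tumour lines (BT474, LNCaP) and non-tumour HFF cells; values are the mean of at least two experiments.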

BT-474 = assay: Antiproliferative activity against human BT474 cells; format: functional, cell-based; procedure, shortened: as §1
LNCaP = assay: Antiproliferative activity against human LNCAP cells; format: functional, cell-based; procedure, shortened: as §1
[1] = biological target: RAC-alpha serine/threonine-protein kinase (Homo sapiens, UniProt P31749); assay: Inhibition of AKT
Sequence of RAC-alpha serine/threonine-protein kinase (P31749 whole entry): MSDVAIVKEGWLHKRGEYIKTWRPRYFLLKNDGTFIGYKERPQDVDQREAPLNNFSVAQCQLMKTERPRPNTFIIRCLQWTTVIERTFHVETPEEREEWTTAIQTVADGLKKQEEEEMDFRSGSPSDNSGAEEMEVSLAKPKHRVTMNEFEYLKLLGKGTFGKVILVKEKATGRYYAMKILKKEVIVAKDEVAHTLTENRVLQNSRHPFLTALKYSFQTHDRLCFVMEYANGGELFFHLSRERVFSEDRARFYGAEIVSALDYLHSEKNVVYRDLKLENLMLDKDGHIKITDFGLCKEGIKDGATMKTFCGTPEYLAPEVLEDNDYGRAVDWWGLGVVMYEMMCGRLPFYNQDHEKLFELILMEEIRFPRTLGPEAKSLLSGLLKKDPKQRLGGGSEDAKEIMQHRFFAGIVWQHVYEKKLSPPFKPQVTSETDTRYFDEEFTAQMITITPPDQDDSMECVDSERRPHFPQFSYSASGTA

[2] = biological target: RAC-gamma serine/threonine-protein kinase (Homo sapiens, UniProt Q9Y243); assay: Inhibition of AKT3
Sequence of RAC-gamma serine/threonine-protein kinase (Q9Y243 whole entry): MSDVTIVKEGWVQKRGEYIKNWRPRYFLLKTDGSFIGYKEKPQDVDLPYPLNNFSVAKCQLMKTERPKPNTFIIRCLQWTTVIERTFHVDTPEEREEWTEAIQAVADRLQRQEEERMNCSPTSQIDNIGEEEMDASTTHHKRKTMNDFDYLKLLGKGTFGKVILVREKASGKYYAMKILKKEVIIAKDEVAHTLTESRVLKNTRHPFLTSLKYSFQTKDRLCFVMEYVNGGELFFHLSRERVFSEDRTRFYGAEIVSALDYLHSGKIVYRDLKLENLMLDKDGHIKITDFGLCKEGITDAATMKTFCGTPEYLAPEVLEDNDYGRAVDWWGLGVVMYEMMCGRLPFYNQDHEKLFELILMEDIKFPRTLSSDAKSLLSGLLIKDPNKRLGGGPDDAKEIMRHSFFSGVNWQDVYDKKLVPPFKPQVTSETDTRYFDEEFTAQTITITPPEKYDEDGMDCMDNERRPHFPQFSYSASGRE

Mus musculus = assay: Inhibition of GSK3B phosphorylation in human BT474 cells xenografted in ip dosed mouse; format: functional, organism-based; conditions: BT-474
Procedure, shortened: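 Mice bearing BT474 xenografts were dosed ip at […], 12.5 or 25 mg/kg, with a vehicle control group. GSK3b phosphorylation in the tumours was the read-out.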

SMILES | IC50 (BT-474) | IC50 (LNCaP) | IC50 [1] | Ki [1] | IC50 [2] | IC50 (HFF) | inhibition (Mus musculus)
CCn1c(-c2nonc2N)nc2c(C#CC(C)(C)O)nc(CNC)cc21 | 0.439 µM | 0.201 µM | 0.003 µM | – | – | 5.9 µM | –
CCn1c(-c2nonc2N)nc2c(C#CC(C)(C)O)nc(OCCCN)cc21 | 7.12 µM | 3.18 µM | 0.016 µM | 0.115 µM | – | 30 µM | –
CCn1c(-c2nonc2N)nc2c(C#CC(C)(C)O)nc(OCCNC)cc21 | 3.19 µM | 0.896 µM | 0.012 µM | – | – | 17 µM | –
CCn1c(-c2nonc2N)nc2c(C#CC(C)(C)O)nc(OC[C@H](C)N)cc21 | 4.86 µM | 0.56 µM | 0.013 µM | – | – | 28 µM | –
CCn1c(-c2nonc2N)nc2c(C#CC(C)(C)O)nc(OC[C@@H](N)Cc3ccccc3)cc21 | 1.5 µM | 0.101 µM | 0.003 µM | – | – | 7 µM | –
CCn1c(-c2nonc2N)nc2c(C#CC(C)(C)O)nc(OC[C@@H](C)N)cc21 | 0.86 µM | 0.22 µM | 0.008 µM | – | – | 17 µM | –
CCn1c(-c2nonc2N)nc2c(C#CC(C)(C)O)nc(CCCN)cc21 | 3.52 µM | 4.72 µM | 0.003 µM | – | 0.03 µM | 23 µM | –
CCn1c(-c2nonc2N)nc2c(C#CC(C)(C)O)nc(O[C@H](CCN)c3ccccc3)cc21 | 0.224 µM | 0.085 µM | 0.004 µM | 0.0019 µM | 0.065 µM | 29 µM | –
CCn1c(-c2nonc2N)nc2c(C#CC(C)(C)O)nc(CCN)cc21 | 1.09 µM | 2.02 µM | 0.004 µM | – | – | 24 µM | –
CCn1c(-c2nonc2N)nc2c(C#CC(C)(C)O)nc(O[C@@H](CN)c3ccccc3)cc21 | 0.035 µM | 0.027 µM | 0.001 µM | 0.0004 µM | 0.001 µM | 0.519 µM | Dose-dependent effect
CCn1c(-c2nonc2N)nc2c(C#CC(C)(C)O)nc(OC[C@H](N)Cc3ccccc3)cc21 | 0.742 µM | 0.02 µM | 0.0006 µM | 0.0002 µM | 0.003 µM | 8 µM | –
CCn1c(-c2nonc2N)nc2c(C#CC(C)(C)O)nc(OC[C@@H](N)c3ccccc3)cc21 [GSK-938890A] | 3.44 µM | 0.176 µM | 0.005 µM | – | 0.049 µM | 20 µM | –
CCn1c(-c2nonc2N)nc2c(C#CC(C)(C)O)nc(O[C@H](CN)c3ccccc3)cc21 | 0.124 µM | 0.068 µM | 0.003 µM | 0.003 µM | – | 20 µM | –

More lines, in order of falling IC50 (BT-474), values ahead:

IC50 (BT-474) | IC50 (LNCaP) | IC50 [1] | Ki [1] | IC50 [2] | SMILES | IC50 (HFF) | inhibition (Mus musculus)
20 µM | 6.16 µM | 0.063 µM | – | – | CCn1c(-c2nonc2N)nc2c(C#CC(C)(C)O)nc(OCCCCN)cc21 | 30 µM | –
2.1 µM | 0.124 µM | 0.003 µM | – | 0.017 µM | CCn1c(-c2nonc2N)nc2c(C#CC(C)(C)O)nc(OC[C@H](N)c3ccccc3)cc21 [GSK-943949A] | 5 µM | –
1.25 µM | 0.313 µM | 0.006 µM | – | 0.022 µM | CCn1c(-c2nonc2N)nc2c(C#CC(C)(C)O)nc(CN3CCCC3)cc21 [GSK-1000163A] | 30 µM | –
1.08 µM | 0.497 µM | 0.005 µM | 0.006 µM | 0.043 µM | CCn1c(-c2nonc2N)nc2c(C#CC(C)(C)O)nc(OCCN)cc21 | 5 µM | –
0.806 µM | 0.296 µM | 0.006 µM | – | – | CCn1c(-c2nonc2N)nc2c(C#CC(C)(C)O)nc(CN)cc21 | 24 µM | –
0.357 µM | 0.114 µM | 0.002 µM | – | – | CCn1c(-c2nonc2N)nc2c(C#CC(C)(C)O)nc(CN(C)C)cc21 | 30 µM | –
0.069 µM | 0.021 µM | – | – | – | CCn1c(-c2nonc2N)nc2c(C#CC(C)(C)O)ncc(OC[C@H]3CCCNC3)c21 [GSK-690693] | > 23 µM | –
0.001 µM | 0.005 µM | 0.002 µM | 0.0002 µM | – | CCn1c(-c2nonc2N)nc2c(C#CC(C)(C)O)nc(O[C@@H](CCN)c3ccccc3)cc21 | 11 µM | –
